Holding throughout (assay): intrinsic Trp fluorescence titration, Scatchard analysis
Common to all, as to type: binding

Test [1] deals with α-chymotrypsinogen A (aCHY) (Bos taurus, UniProt P00766). The method in brief: (§1)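 Trp fluorescence read with 295 nm excitation and 335–360 nm emission. Fraction bound was taken from intensity relative to unbound and saturated protein. K was taken from the slope of linear Scatchard (ν/c vs ν) segments.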
The target in the next test is T1, ovalbumin (OVA) (Gallus gallus, UniProt P01012).
T1 sequence (P01012 2-386): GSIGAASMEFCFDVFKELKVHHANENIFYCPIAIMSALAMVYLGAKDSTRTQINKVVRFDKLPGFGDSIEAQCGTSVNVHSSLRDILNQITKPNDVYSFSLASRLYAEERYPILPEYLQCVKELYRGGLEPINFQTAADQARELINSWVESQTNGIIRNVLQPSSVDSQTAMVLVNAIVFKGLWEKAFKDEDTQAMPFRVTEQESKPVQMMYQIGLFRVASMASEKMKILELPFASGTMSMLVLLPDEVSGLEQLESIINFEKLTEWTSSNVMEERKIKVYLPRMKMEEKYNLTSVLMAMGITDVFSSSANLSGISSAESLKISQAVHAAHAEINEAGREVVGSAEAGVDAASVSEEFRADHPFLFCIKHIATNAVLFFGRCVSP
The method in brief: as §1

For test [2], the target named is Bovine Serum albumin (BSA) (Bos taurus, UniProt P02769). The method in brief:
as §1

Chain of Bovine Serum albumin (BSA) (P02769 25-607): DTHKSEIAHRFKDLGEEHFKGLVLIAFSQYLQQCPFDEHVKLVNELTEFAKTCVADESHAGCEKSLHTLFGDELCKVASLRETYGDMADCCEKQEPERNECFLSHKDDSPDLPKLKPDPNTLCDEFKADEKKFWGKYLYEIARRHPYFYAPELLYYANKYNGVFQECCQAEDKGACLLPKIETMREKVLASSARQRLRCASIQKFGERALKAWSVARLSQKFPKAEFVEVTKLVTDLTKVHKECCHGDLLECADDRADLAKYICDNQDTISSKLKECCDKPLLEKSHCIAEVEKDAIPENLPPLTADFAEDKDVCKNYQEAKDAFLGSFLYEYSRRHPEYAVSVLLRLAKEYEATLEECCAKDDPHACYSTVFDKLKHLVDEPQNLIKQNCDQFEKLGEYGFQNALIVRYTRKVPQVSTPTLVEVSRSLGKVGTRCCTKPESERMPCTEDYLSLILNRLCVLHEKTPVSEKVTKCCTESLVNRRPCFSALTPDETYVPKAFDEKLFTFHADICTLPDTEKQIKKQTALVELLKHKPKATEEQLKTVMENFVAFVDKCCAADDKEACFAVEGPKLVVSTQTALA

Consider `CCCCCCCCCCCCOS(=O)(=O)O` [SDS], for which the Kd in test [1] is 455 µM; on ovalbumin (OVA) it was 11.7 µM; in test [2] it was 22.2 µM.

In the case of `C=CCCCCCCCCCOS(=O)(=O)O` [SUS], binding in test [1] was put at a Kd of 498 µM.

Values taken from PMC3172397 (Journal of colloid and interface science, 2011).
